Assay results reported in ChEMBL document CHEMBL4138250, “Regioselective IBX-Mediated Synthesis of Coumarin Derivatives with Antioxidant and Anti-influenza Activities” (J Nat Prod, 2017).
Converted amounts (≈) assume the structure as drawn.

What was measured:
[1] = Antioxidant activity assessed as DPPH radical scavenging activity incubated for 30 mins under dark condition; format: functional
In short: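 Compounds serially diluted in EtOH (0.01−100 mg/mL) and added to freshly prepared DPPH (6 × 10−5 M in EtOH). Mixture shaken, kept 30 min in the dark, then absorbance read at 517 nm against a solvent blank. % scavenging is relative to a DPPH-only control, corrected for sample colour without DPPH. IC50 is the concentration giving 50% inhibition; triplicate runs.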

[2] = system: Influenza A virus; assay: Antiviral activity against Influenza A virus (A/Puerto Rico/8/34(H1N1)) infected in A549 cells assessed as reduction in viral titer after 24 to 48 hrs by hemagglutination test; format: functional, organism-based; conditions: A/Puerto Rico/8/1934(H1N1)
In short: (§1)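 Confluent A549 monolayers (DMEM, 10% FBS) infected with PR8 at MOI 0.0001 for 1 h at 37 °C, PBS-washed, then kept in 2% FBS medium. Compounds in DMSO were diluted in DMEM to final 30, 40, 60, 80 or 120 μg/mL, added after adsorption and kept to the end. DMSO was at most 0.2%, with matching DMSO-treated controls and mock infection. Supernatant HAU read at 24 and 48 h with human type 0 Rh+ erythrocytes.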

[3] = system: A549; assay: Cytotoxicity against human A549 cells assessed as reduction in cell viability up to 120 ug/ml after 24 hrs by microscopic analysis; format: cell-based; conditions: a549, 24 h
In short: (§2)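 A549 cells seeded at 2 × 10^5/mL; after 24 h, exposed to compounds at 10−120 μg/mL for a further 24 h. Viability assessed by microscopic examination, Trypan blue (0.02%) exclusion and MTT reduction. Cytotoxicity expressed as % reduction in viable cells relative to cultures treated with DMSO alone.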

[4] = system: A549; assay: Cytotoxicity against human A549 cells assessed as reduction in cell viability up to 120 ug/ml after 24 hrs by tryphan blue exclusion assay; format: cell-based; conditions: a549, 24 h; in short: as §2
[5] = system: A549; assay: Cytotoxicity against human A549 cells assessed as reduction in cell viability up to 120 ug/ml after 24 hrs by MTT assay; format: cell-based; conditions: a549, 24 h; in short: as §2
[6] = system: Influenza A virus; assay: Antiviral activity against Influenza A virus (A/Puerto Rico/8/34(H1N1)) infected in A549 cells assessed as reduction in viral titer at 120 ug/ml after 24 to 48 hrs by hemagglutination test relative to control; format: functional, A/Puerto Rico/8/1934(H1N1); design: scale not given: the % may be the effect or the level left; in short: as §1

Structure (SMILES)	IC50 [1] [µg/mL]	IC50 [2] [µg/mL]	Activity [3]	Activity [4]	Activity [5]	Activity [2]	Activity [6] [%]
O=c1ccc2ccc(O)c(O)c2o1 [DAPHNETIN]	27200 (≈ 153 mM)	146 (≈ 0.818 mM)	–	–	–	–	–
O=c1ccc2ccc(O)cc2o1 [UMBELLIFERONE]	> 200000	110 (≈ 0.678 mM)	Non-Toxic	Non-Toxic	Non-Toxic	Dose-dependent effect	50
Nc1ccc2c(C(F)(F)F)cc(=O)oc2c1O	9300 (≈ 37.9 mM)	47.8 (≈ 0.195 mM)	Non-Toxic	Non-Toxic	Non-Toxic	Dose-dependent effect	–
O=c1ccc2c(O)c(O)ccc2o1	–	106 (≈ 0.598 mM)	Non-Toxic	Non-Toxic	Non-Toxic	Dose-dependent effect	50
O=c1ccc2cc(O)c(O)c(O)c2o1	8700 (≈ 44.8 mM)	69.9 (≈ 0.36 mM)	Non-Toxic	Non-Toxic	Non-Toxic	Dose-dependent effect	–
Nc1ccc2c(C(F)(F)F)cc(=O)oc2c1	–	51 (≈ 0.223 mM)	Non-Toxic	Non-Toxic	Non-Toxic	Dose-dependent effect	–
O=c1ccc2cc(O)c(O)cc2o1 [ESCULETIN]	37700 (≈ 212 mM)	–	–	–	–	–	–
O=c1ccc2c(O)c(O)c(O)cc2o1	2500 (≈ 12.9 mM)	47.9 (≈ 0.247 mM)	Non-Toxic	Non-Toxic	Non-Toxic	Dose-dependent effect	–
O=c1cc(O)c2ccc(O)c(O)c2o1	24100 (≈ 124 mM)	–	–	–	–	–	–
O=c1ccc2cc(O)ccc2o1 [6-HYDROXYCOUMARIN]	> 200000	110 (≈ 0.678 mM)	Non-Toxic	Non-Toxic	Non-Toxic	Dose-dependent effect	50
COc1cc2ccc(=O)oc2c(O)c1O [FRAXETIN]	39200 (≈ 188 mM)	–	–	–	–	–	–
Cc1cc(=O)oc2c(O)c(O)ccc12 [4-METHYLDAPHNETIN]	22000 (≈ 114 mM)	91.5 (≈ 0.476 mM)	Non-Toxic	Non-Toxic	Non-Toxic	Dose-dependent effect	–
